ChEMBL document CHEMBL4325889, “Natural products hybrids: 3,5,4'-Trimethoxystilbene-5,6,7-trimethoxyflavone chimeric analogs as potential cytotoxic agents against diverse human cancer cells” (Eur J Med Chem, 2019)

Assays:
Type in all cases: functional
786-0 = test: Growth inhibition of human 786-0 cells at 10 uM after 48 hrs by SRB assay relative to control; conditions: 786-0, 48 h, read-out: GI
In short: (§1)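 Screened at the National Cancer Institute by the standard NCI protocol using the sulforhodamine B assay, which measures cellular protein. Single dose of 10 µM. Result is percent growth inhibition; values above 100% mean cell number fell below the initial population. Values are the average of duplicates.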

OVCAR-8 = test: Growth inhibition of human OVCAR8 cells at 10 uM after 48 hrs by SRB assay relative to control; conditions: OVCAR-8, 48 h, read-out: GI; in short: as §1
HCT-116 = test: Growth inhibition of human HCT116 cells at 10 uM after 48 hrs by SRB assay relative to control; conditions: HCT-116, 48 h, read-out: GI; in short: as §1
NCI-H460 = test: Growth inhibition of human NCI-H460 cells at 10 uM after 48 hrs by SRB assay relative to control; conditions: NCI-H460, 48 h, read-out: GI; in short: as §1
UO-31 = test: Growth inhibition of human UO31 cells at 10 uM after 48 hrs by SRB assay relative to control; conditions: UO-31, 48 h, read-out: GI
In short: (§2)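 NCI screen against its human cancer cell line panel by the standard NCI protocol, SRB protein stain. Single dose of 10 μM. Percent growth inhibition versus control; values above 100% mean the cell population fell below the starting number. Each value is the mean of duplicates.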

NCI-H322M = test: Growth inhibition of human NCI-H322M cells at 10 uM after 48 hrs by SRB assay relative to control; conditions: read-out: GI; in short: as §1
Malme-3M = test: Growth inhibition of human MALME-3M cells at 10 uM after 48 hrs by SRB assay relative to control; conditions: read-out: GI; in short: as §1
SNB-19 = test: Growth inhibition of human SNB19 cells at 10 uM after 48 hrs by SRB assay relative to control; conditions: SNB-19, 48 h, read-out: GI; in short: as §2
KM12 = test: Growth inhibition of human KM12 cells at 10 uM after 48 hrs by SRB assay relative to control; conditions: KM12, 48 h, read-out: GI; in short: as §1
HOP-62 = test: Growth inhibition of human HOP62 cells at 10 uM after 48 hrs by SRB assay relative to control; conditions: HOP-62, 48 h, read-out: GI; in short: as §1
ACHN = test: Growth inhibition of human ACHN cells at 10 uM after 48 hrs by SRB assay relative to control; conditions: read-out: GI; in short: as §1
HCT-15 = test: Growth inhibition of human HCT15 cells at 10 uM after 48 hrs by SRB assay relative to control; conditions: HCT-15, 48 h, read-out: GI; in short: as §1
TK-10 = test: Growth inhibition of human TK10 cells at 10 uM after 48 hrs by SRB assay relative to control; conditions: TK-10, 48 h, read-out: GI; in short: as §2
HT-29 = test: Growth inhibition of human HT-29 cells at 10 uM after 48 hrs by SRB assay relative to control; conditions: HT-29, 48 h, read-out: GI; in short: as §1
COLO 205 = test: Growth inhibition of human COLO205 cells at 10 uM after 48 hrs by SRB assay relative to control; conditions: COLO 205, 48 h, read-out: GI; in short: as §1
SF-268 = test: Growth inhibition of human SF268 cells at 10 uM after 48 hrs by SRB assay relative to control; conditions: SF-268, 48 h, read-out: GI; in short: as §1
NCI-H226 = test: Growth inhibition of human NCI-H226 cells at 10 uM after 48 hrs by SRB assay relative to control; conditions: NCI-H226, 48 h, read-out: GI; in short: as §1
SN12C = test: Growth inhibition of human SN12C cells at 10 uM after 48 hrs by SRB assay relative to control; conditions: read-out: GI; in short: as §1
UACC-62 = test: Growth inhibition of human UACC62 cells at 10 uM after 48 hrs by SRB assay relative to control; conditions: UACC-62, 48 h, read-out: GI; in short: as §2
A549 = test: Growth inhibition of human A549 cells at 10 uM after 48 hrs by SRB assay relative to control; conditions: A549, 48 h, read-out: GI; in short: as §1
MDA-MB-435 = test: Growth inhibition of human MDA-MB-435 cells at 10 uM after 48 hrs by SRB assay relative to control; conditions: MDA-MB-435, 48 h, read-out: GI; in short: as §1

SMILES	inhibition of growth at 10 µM (786-0)	inhibition of growth at 10 µM (OVCAR-8)	inhibition of growth at 10 µM (HCT-116)	inhibition of growth at 10 µM (NCI-H460)	inhibition of growth at 10 µM (UO-31)	inhibition of growth at 10 µM (NCI-H322M)	inhibition of growth at 10 µM (Malme-3M)	inhibition of growth at 10 µM (SNB-19)	inhibition of growth at 10 µM (KM12)	inhibition of growth at 10 µM (HOP-62)	inhibition of growth at 10 µM (ACHN)	inhibition of growth at 10 µM (HCT-15)	inhibition of growth at 10 µM (TK-10)	inhibition of growth at 10 µM (HT-29)	inhibition of growth at 10 µM (COLO 205)	inhibition of growth at 10 µM (SF-268)	inhibition of growth at 10 µM (NCI-H226)	inhibition of growth at 10 µM (SN12C)	inhibition of growth at 10 µM (UACC-62)	inhibition of growth at 10 µM (A549)	also measured
COc1cc2oc(-c3cccc(C(=O)Nc4ccccc4)c3)cc(=O)c2c(OC)c1OC	7.46%	34.9%	18.3%	11.2%	35.6%	17.7%	12.5%	4.37%	24.3%	13.7%	8.22%	20.8%	8.98%	11.5%	2.76%	16.7%	12.7%	27.3%	29.8%	16.7%	inhibition of growth at 10 µM (MDA-MB-435): 8.87%
COc1ccccc1C(=O)Nc1cccc(-c2cc(=O)c3c(O)c(OC)c(OC)cc3o2)c1	11.3%	17.5%	11.7%	-2.21%	15.2%	8.64%	-12.7%	25.4%	5.13%	16.5%	5.14%	3.51%	-0.86%	2.63%	-7.03%	8.58%	13%	5.29%	30.2%	22.1%	inhibition of growth at 10 µM (MDA-MB-435): 1.26%
COc1cc2oc(-c3cccc(NC(=O)c4ccccc4)c3)cc(=O)c2c(OC)c1OC	21.9%	39%	32.3%	21.3%	49%	16.2%	13.2%	8.59%	35.6%	21.6%	38.4%	34.8%	8.72%	22.9%	15.6%	27.7%	18.6%	23.8%	33.2%	31.1%	inhibition of growth at 10 µM (MDA-MB-435): 19.3%
COc1cccc(NC(=O)c2cccc(-c3cc(=O)c4c(O)c(OC)c(OC)cc4o3)c2)c1	14.2%	62.5%	30.7%	31.4%	41.7%	12.9%	12.3%	16.4%	35.5%	37.5%	33.8%	25.7%	6.27%	15.6%	24.3%	22.9%	41.5%	19%	44.4%	26.6%	inhibition of growth at 10 µM (MDA-MB-435): 22.6%
COc1ccc(C(=O)Nc2cccc(-c3cc(=O)c4c(OC)c(OC)c(OC)cc4o3)c2)cc1	45%	42.1%	52.2%	57.9%	73.5%	44.9%	46.6%	35.4%	53.7%	27.5%	53%	54.8%	23.3%	53.3%	26.9%	41.6%	30.1%	50%	44.6%	35.3%	inhibition of growth at 10 µM (MDA-MB-435): 30.4%
COc1cccc(NC(=O)c2cccc(-c3cc(=O)c4c(OC)c(OC)c(OC)cc4o3)c2)c1	31.1%	53%	39.3%	39.9%	68.4%	19.9%	15.2%	17.5%	46.3%	40.5%	37.5%	45.3%	21.2%	49.2%	31.7%	36.9%	36.7%	37.7%	37.9%	37.2%	inhibition of growth at 10 µM (MDA-MB-435): 18.8%
COc1ccc(NC(=O)c2cccc(-c3cc(=O)c4c(O)c(OC)c(OC)cc4o3)c2)cc1	57%	19.4%	29.5%	7.3%	6.6%	0.54%	19.4%	38.4%	-3.03%	27.8%	16.4%	-7.36%	-5.09%	12.3%	2.39%	45.4%	8.07%	15.7%	18.9%	18.7%	inhibition of growth at 10 µM (MDA-MB-435): -5.05%
COc1cc2oc(-c3cccc(C(=O)Nc4ccc5c(c4)OCO5)c3)cc(=O)c2c(OC)c1OC	7.44%	45.9%	27.3%	26.9%	41%	22.6%	1.22%	5.13%	32.7%	26.6%	10.2%	28.2%	16.1%	17.2%	24.4%	12.5%	21.2%	30.8%	19.1%	25.5%	inhibition of growth at 10 µM (MDA-MB-435): 4.94%
COc1cc2oc(-c3cccc(C(=O)Nc4ccc5c(c4)OCO5)c3)cc(=O)c2c(O)c1OC	35.7%	69.4%	43%	45.7%	17.9%	19%	11.9%	27.9%	29.4%	39.6%	24.8%	6.45%	1.4%	23.7%	5.22%	41.3%	21.5%	31.3%	18.6%	25.1%	inhibition of growth at 10 µM (MDA-MB-435): 20.9%
